Data taken from publication PMC4317570 (Cell metabolism, 2015).
Values belong to the compound of their own block, whether it stands above or below them.

Legend:
RORγ LBD [1] = test: Fluorescein-NCOA2 coactivator peptide recruitment, fluorescence polarization; format: biochemical; settings: fluoresceinated NCOA2 peptide, holo vs apo receptor
RORγ LBD [2] = test: CD thermal denaturation of RORγ LBD, apo vs holo; format: binding; settings: holo vs apo receptor
RORγ [3] = target: T1, RORγ (Mus musculus, UniProt P51450); test: RORγ reporter assay in mammalian cells; format: cell-based; settings: mammalian cells (HEK293T)
T1 sequence (P51450 267-516 limits assumed): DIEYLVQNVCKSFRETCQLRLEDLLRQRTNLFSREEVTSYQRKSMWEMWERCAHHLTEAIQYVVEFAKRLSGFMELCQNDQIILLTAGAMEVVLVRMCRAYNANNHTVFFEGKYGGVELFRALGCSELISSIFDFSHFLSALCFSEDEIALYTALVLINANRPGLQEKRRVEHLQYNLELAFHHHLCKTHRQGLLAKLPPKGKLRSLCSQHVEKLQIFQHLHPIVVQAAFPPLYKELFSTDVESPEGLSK
Method in brief: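 HEK293T cells are co-transfected with a RORγ-gal4 fusion plus a GAL4 UAS firefly luciferase reporter (luc2p) and exposed to test compound. Luciferase activity is the read-out. Data are averages of technical triplicates ± standard deviation, representative of n=6 experiments. Statistics use two-tailed unpaired Student's t-test on aggregated experiments.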

[4] = test system: Sc4mol-/- naïve CD4+ T cells; test: Th17 cell polarization of RORγt-cre Sc4mol-/- naïve CD4+ T cells; format: cell-based, mouse
RORγ [5] = target: RORγ (Mus musculus, UniProt P51450); test: RORγ-gal4/UAS luciferase reporter in insect cells grown in sterol-free CDM; format: cell-based
Method in brief: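 Drosophila Kc167 cells are kept in continuous culture in lipid-free chemically defined medium: 40% Grace's medium, 10% Murashige–Skoog micronutrients, 1% NEAS, 1 mM pyruvate, 2% ITS-A and 1% Pluronic F-68. Cells are transiently transfected with RORγ-gal4 plus a UAS luc2p firefly luciferase reporter (minimal hsp70 promoter), then treated with test compound. EC50 is derived from reporter activity. Each compound is tested at least twice in technical triplicates ± standard deviation.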

[6] = test system: RORγ reporter activity in U937ROR cells; format: cell-based; settings: media supplemented with exogenous cholesterol
RORγ LBD [7] = test: Competition binding with fluorescein-labeled 25-hydroxycholesterol; settings: recombinant RORγ
[8] = test system: RORγ reporter activity in SXLT cells; test: Full length RORγ reporter; format: cell-based; settings: media supplemented with compound, Fdft1-/- SXLT cells
Method in brief: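 Fdft1−/− SXLT cells are transfected with a full-length RORγ construct driving a firefly luciferase reporter from an endogenous Il-23r enhancer element. Test compound is added to the medium, and luciferase activity is read. Data are technical triplicates ± standard deviation, representative of n=4 experiments. Comparison is by two-tailed unpaired Student's t-test on aggregated experiments.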

Compound: CC(C)CCC[C@@H](C)[C@H]1CC[C@H]2C3=CCC4[C@H](C(=O)O)[C@@H](O)CC[C@]4(C)[C@H]3CC[C@]12C (stereo partly drawn) [4ACD7, 4α-carboxy-cholest-7-en-3β-ol]
Co-activator peptide recruitment to RORγ (RORγ LBD [1]): promote the recruitment | Thermal stability of the RORγ LBD (RORγ LBD [2]): increase stability

Compound: CC(C)=CCC[C@@H](C)[C@H]1CC[C@H]2C3=C(CC[C@]12C)[C@@]1(C)CCC(O)[C@@](C)(C(=O)O)C1CC3 (stereo partly drawn) [4ACD8, 4α–carboxy, 4β-methyl-cholesta-8,24-dien-3-ol]
RORγ reporter activity in mammalian cells (RORγ [3]): specific agonist activity | Co-activator peptide recruitment to RORγ (RORγ LBD [1]): promoted co-activator peptide recruitment | Thermal stability of the RORγ LBD (RORγ LBD [2]): increased the thermal stability | Th17 cell differentiation in Sc4mol-/- naïve CD4+ T cells ([4]; 1 μM added to media): rescues Th17 cell differentiation

Compound: CC(C)=CCC[C@@H](C)[C@H]1CC[C@@]2(C)C3=CCC4[C@](C)(C=O)C(O)CC[C@]4(C)[C@H]3CC[C@]12C (stereo partly drawn) [4α–formyl,4β,14α-dimethyl-cholesta-7,24-dien-3-ol]
EC50 (RORγ [5]): 150 to 500 nM | RORγ reporter activity in mammalian cells (RORγ [3]): no activity

RORγ reporter activity in mammalian cells (RORγ [3]): no activity
Compound: CC(C)=CCCC(C)C1CCC2(C)C3=CCC4C(C)(CO)C(O)CCC4(C)C3CCC12C (stereo not drawn) [4α–hydroxymethyl,4β,14α-dimethyl-cholesta-7,24-dien-3-ol]

RORγ reporter activity in mammalian cells (RORγ [3]): weak agonist
Compound: CC(C)=CCC[C@@H](C)[C@H]1CC=C2C3=C(CC[C@@]21C)[C@@]1(C)CCC(O)C(C)(C)C1CC3 (stereo partly drawn) [FF-MAS, 4α,4β-dimethyl-cholesta-8,14,24-trien-3-ol, reference compound]

Compound: C=CCN(C)CCCCCCOc1ccc(C(=O)c2ccc(Br)cc2)c(F)c1.O=C(O)/C=C/C(=O)O [Ro 48-8071 fumarate]
RORγ reporter activity in U937ROR cells [6]: inhibited in a dose dependent fashion

Binding to RORγ (RORγ LBD [7]): bind very weakly if at all
Compound: CC(C)=CCC[C@@H](C)[C@H]1CC[C@H]2C3=C(CC[C@]12C)[C@@]1(C)CCC(O)C(C)(C)C1CC3 (stereo partly drawn) [T-MAS, 4α,4β-dimethyl-cholesta-8,24-dien-3-ol]

Compound: CC(C)CCC[C@@H](C)[C@H]1CC[C@H]2[C@@H]3CC=C4C[C@@H](O)CC[C@]4(C)[C@H]3CC[C@]12C [cholesterol, reference compound]
Th17 polarization defect of Sc4mol-/- T cells ([4]; supplementation of media): could not be alleviated

Compound: CC(C)=CCC[C@@H](C)[C@H]1CC[C@@]2(C)C3=C(CC[C@]12C)[C@@]1(C)CC[C@H](O)C(C)(C)[C@@H]1CC3 [lanosterol, 14α,4α,4β-trimethyl-cholesta-8,24-dien-3-ol]
RORγ reporter activity in insect cells (RORγ [5]; higher concentrations): significant RORγ reporter activity | RORγ reporter activity in insect cells (RORγ [5]; physiological concentrations (1 μM)): little to no activity

Compound: CC[C@H](C)C(=O)O[C@H]1C[C@@H](C)C=C2C=C[C@H](C)[C@H](CC[C@@H]3C[C@@H](O)CC(=O)O3)[C@H]21 [lovastatin]
RORγ reporter activity in U937ROR cells [6]: inhibited in a dose dependent fashion

Compound: CC(C)=CCC/C(C)=C/CC/C(C)=C/CC/C=C(\C)CC/C=C(\C)CCC=C(C)C [squalene]
Rescue of full length RORγ reporter activity in SXLT cells [8]: partially rescue
